Results on 7 molecules are retold here after ChEMBL document CHEMBL1121586, “Synthesis, biological activity, and structure--activity/toxicity relationships of a series of terphenyl analogues of hemicholinium-3 and acetyl-seco-hemicholinium-3. 3” (J Med Chem, 1980).

Series [1] relates to Mus musculus. In words: Tested for percentage mortality in charles river CD-1 strain adult male albino mice after introducing antagonist choline at intraperitoneal dosage of 20 mg/kg, 1 min prior to compound; b represents Least toxic. In kind it is functional, organism-based. On the set-up: dose 20 mg/kg.
The nature of series [2]: Tested for biphenyl analogue in charles river CD-1 strain adult male albino mice after intraperitoneal administration. Particulars: CD-1, mouse, in vivo, ip. It counts as ADME, organism-based.
Series [3] concerns Mus musculus. The experiment in a line: Tested for percentage mortality in charles river CD-1 strain adult male albino mice after introducing antagonist neostigmine at intraperitoneal dosage of 0.2 mg/kg, 1 min prior to compound; b represents Least toxic. It counts as functional, organism-based. On the set-up: dose 0.2 mg/kg.
In series [4] the test system is Mus musculus. In words: Tested for terphenyl analogue in charles river CD-1 strain adult male albino mice after intraperitoneal administration; b represents Least toxic. It counts as ADME, organism-based. Particulars: in vivo, ip.
A short description of series [5]: Ratio of terphenyl LD50 doses to biphenyl HC-3 in charles river CD-1 strain adult male albino mice. It counts as ADME, organism-based. As to conditions: CD-1, mouse, in vivo.
In series [6] the test system is Mus musculus. In words: Tested for percentage mortality in charles river CD-1 strain adult male albino mice after introducing antagonist neostigmine at intraperitoneal dosage of 0.2 mg/kg, 1 min prior to compound. In kind it is functional. More on the design: concentration or dose not given beside the values. Particulars: ip.
Series [7] is described as follows: Ratio of terphenyl LD50 doses to biphenyl analogues in charles river CD-1 strain adult male albino mice. It counts as ADME, organism-based. Particulars: CD-1, mouse, in vivo.
Series [8] can be described thus: Tested for terphenyl analogue in charles river CD-1 strain adult male albino mice after intraperitoneal administration. It counts as ADME, organism-based. As to conditions: CD-1, mouse, in vivo, ip. The essentials:
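Adult male albino Charles River CD-1 mice (20-30 g) were dosed ip with a suspension in 0.8% (w/v) sodium carboxymethylcellulose in 0.9% NaCl. The LD50 was estimated by Finney's staircase sampling method, which allows for variation in LD50 with time of day, and is reported with 95% confidence limits.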

In series [9] the test system is Mus musculus. The experiment in a line: Tested for percentage mortality in charles river CD-1 strain adult male albino mice after introducing antagonist choline at intraperitoneal dosage of 20 mg/kg, 1 min prior to compound. More on the design: concentration or dose not given beside the values. In kind it is functional. As to conditions: ip.

The structures appear in SMILES notation.

Regarding `C[N+](C)(CCS)CC(=O)c1ccc(-c2ccc(-c3ccc(C(=O)C[N+](C)(C)CCS)cc3)cc2)cc1.[Br-].[Br-]`, the Mortality result in the series with Mus musculus [1] and in the series with Mus musculus [3] was “Toxic” each time. The molecule further gave an LD50 in [2] of 29.4 mg/kg. Moreover, the LD95 entry in the series on Mus musculus [4] is listed as “Toxic”.

As to `CCCCC[N+](C)(C)CC(=O)c1ccc(-c2ccc(-c3ccc(C(=O)C[N+](C)(C)CCCCC)cc3)cc2)cc1.[Br-].[Br-]`, the selectivity ratio was found to be 32.8 in series [5] and 1.38 in [7]. Moreover, the LD50 came out at 5.6 mg/kg in series [2] and 5.32 mg/kg in series [8]. Further, the figures for the mortality in the series on Mus musculus [6] and in the series on Mus musculus [9] were 100% and 80%, respectively.

With `CC(=O)CCC[N+](C)(C)CC(=O)c1ccc(-c2ccc(-c3ccc(C(=O)C[N+](C)(C)CCCC(C)=O)cc3)cc2)cc1.[Br-].[Br-]`, the values for the selectivity ratio in [5] and in [7] were 32.8 and 1.38, respectively. Moreover, the LD50 came to 3.1 mg/kg in [2] and 4.27 mg/kg in [8].

`C[N+]1(C)CCOC(O)(c2ccc(-c3ccc(-c4ccc(C5(O)C[N+](C)(C)CCO5)cc4)cc3)cc2)C1.[Br-].[Br-]` (stereo not drawn): the selectivity ratio in series [5] and in series [7] was 0.82 each time. In addition, the LD50 was found to be 0.13 mg/kg in [2] and 0.107 mg/kg in series [8]. In addition, the mortality with Mus musculus [6] worked out at 80%; with Mus musculus [9], 70%.

`CCOCC[N+](C)(C)CC(=O)c1ccc(-c2ccc(-c3ccc(C(=O)C[N+](C)(C)CCOCC)cc3)cc2)cc1.[Br-].[Br-]`: the selectivity ratio is 127 in [5] and 9.02 in series [7]. Further, the LD50 turned out to be 1.84 mg/kg in series [2] and 16.6 mg/kg in series [8]. In addition, the mortality in the series on Mus musculus [6] and in the series with Mus musculus [9] was 90% throughout.

As for `CC(=O)OCC[N+](C)(C)CC(=O)c1ccc(-c2ccc(-c3ccc(C(=O)C[N+](C)(C)CCOC(C)=O)cc3)cc2)cc1.[Br-].[Br-]`, the selectivity ratio in series [5] is 2.56; in [7], 2.66. The 50% lethal dose (LD50) was found to be 0.125 mg/kg in series [2] and 0.333 mg/kg in [8]. In addition, the mortality is 20% in the series with Mus musculus [6] and 30% in the series on Mus musculus [9].

With `CC(=O)SCC[N+](C)(C)CC(=O)c1ccc(-c2ccc(-c3ccc(C(=O)C[N+](C)(C)CCSC(C)=O)cc3)cc2)cc1.[Br-].[Br-]`, the selectivity ratio in series [5] was 23.5; in [7] it was 22.9. Besides, the median lethal dose (LD50) was determined as 0.133 mg/kg in series [2] and 3.05 mg/kg in [8]. For the same molecule, the mortality came to 80% in the series on Mus musculus [6] and 60% in the series with Mus musculus [9].

As a reminder, the LD50 is the dose at which mortality reaches 50%. The mortality is the percentage killed.
